Source: ChEMBL document CHEMBL4049408, “Exploration of 2-((Pyridin-4-ylmethyl)amino)nicotinamide Derivatives as Potent Reversal Agents against P-Glycoprotein-Mediated Multidrug Resistance” (J Med Chem, 2017)

How the values were obtained:
K562 [1] = assay: Cytotoxicity against human K562 cells after 48 hrs by MTT assay; assay type: functional, cell-based; settings: K562, 48 h
Outline: (§1)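 MTT viability in parental K562 and P-gp-overexpressing K562/A02 cells. Compound alone at a concentration series gives the IC50. Mean ± SD of three independent tests.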

[2] = biological target: T1, ATP-dependent translocase ABCB1 (Homo sapiens, UniProt P08183); assay: Inhibition of ABCB1 in human K562/A02 cells assessed as potentiation of adriamycin-mediated cytotoxicity by measuring reduction in ADR IC50 at 5 uM after 48 hrs by MTT assay relative to control; assay type: cell-based
T1 sequence (P08183 whole entry): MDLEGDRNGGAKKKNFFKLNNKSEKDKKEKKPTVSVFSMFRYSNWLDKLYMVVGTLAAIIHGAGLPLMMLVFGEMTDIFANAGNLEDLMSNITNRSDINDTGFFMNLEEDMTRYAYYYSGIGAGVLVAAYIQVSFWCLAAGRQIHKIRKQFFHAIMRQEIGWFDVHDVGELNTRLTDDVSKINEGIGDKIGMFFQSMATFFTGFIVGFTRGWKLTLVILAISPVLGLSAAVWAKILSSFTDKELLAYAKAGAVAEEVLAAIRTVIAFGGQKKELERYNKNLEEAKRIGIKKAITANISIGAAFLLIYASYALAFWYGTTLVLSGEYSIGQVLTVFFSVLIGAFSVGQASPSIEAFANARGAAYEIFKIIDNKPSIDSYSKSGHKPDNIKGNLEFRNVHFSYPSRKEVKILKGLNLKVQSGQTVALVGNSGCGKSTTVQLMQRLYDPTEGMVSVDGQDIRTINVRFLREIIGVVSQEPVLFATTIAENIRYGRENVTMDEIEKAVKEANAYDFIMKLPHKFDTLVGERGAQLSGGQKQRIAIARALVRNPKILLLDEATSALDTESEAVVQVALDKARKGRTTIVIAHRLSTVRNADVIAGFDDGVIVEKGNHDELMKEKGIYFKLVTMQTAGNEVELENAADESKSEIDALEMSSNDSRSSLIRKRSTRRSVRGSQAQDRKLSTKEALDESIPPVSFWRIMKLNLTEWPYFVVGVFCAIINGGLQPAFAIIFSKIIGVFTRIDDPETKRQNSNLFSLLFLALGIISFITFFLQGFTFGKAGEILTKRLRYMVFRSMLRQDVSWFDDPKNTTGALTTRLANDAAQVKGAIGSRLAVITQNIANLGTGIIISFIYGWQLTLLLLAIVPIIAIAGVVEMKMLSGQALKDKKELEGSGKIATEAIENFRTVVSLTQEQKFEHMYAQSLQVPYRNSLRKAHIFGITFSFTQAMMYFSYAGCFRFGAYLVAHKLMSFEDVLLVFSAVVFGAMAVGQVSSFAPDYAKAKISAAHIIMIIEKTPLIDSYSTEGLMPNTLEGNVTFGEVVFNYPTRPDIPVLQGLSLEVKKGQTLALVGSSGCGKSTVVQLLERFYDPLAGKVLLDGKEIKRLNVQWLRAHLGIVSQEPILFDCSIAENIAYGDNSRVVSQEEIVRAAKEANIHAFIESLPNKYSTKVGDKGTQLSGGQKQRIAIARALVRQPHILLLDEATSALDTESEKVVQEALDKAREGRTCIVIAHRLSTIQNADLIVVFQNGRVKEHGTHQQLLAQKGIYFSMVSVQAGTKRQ
Outline: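 K562/A02 cells exposed to a series of adriamycin concentrations with modulator at 5.0 µM; 0.1% DMSO as solvent control. IC50 read by MTT. Reversal fold = IC50 without inhibitor / IC50 with inhibitor. Mean ± SD of three independent tests.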

K562/A02 [3] = assay: (§2) Cytotoxicity against human K562/A02 cells assessed as cell survival at 5 uM after 48 hrs by MTT assay relative to control; assay type: cell-based; settings: k562/a02, 48 h, 5 µM
Outline: (§3)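 MTT viability assay in P-gp-overexpressing, ADM-resistant K562/A02 cells, alongside parental K562. […] Values are mean ± SD of three independent tests.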

K562/A02 [4] = assay: Cytotoxicity against human K562/A02 cells overexpressing P-gp after 48 hrs by MTT assay; assay type: functional, cell-based; settings: K562/A02, 48 h; outline: as §1
[5] = as §2; assay type: cell-based; settings: K562/A02 cells, read-out: Survival; outline: as §3
K562 [6] = assay: Resistance index, ratio of IC50 for human K562/A02 cells to IC50 for human K562 cells; assay type: functional
Outline: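 Adriamycin IC50 measured by MTT in K562/A02 and in parental K562 cells. Fold resistance is the ratio of the resistant-line IC50 to the sensitive-line IC50. Mean ± SD of three independent tests.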

[7] = Inhibition of CYP3A4 in rat liver microsomes assessed as 6beta-hydroxytestosterone formation using testosterone as substrate by reverse-phase HPLC analysis; assay type: ADME
[8] = biological target: T1, ATP-dependent translocase ABCB1; assay: Substrate activity at ABCB1 ATPase in human ABCB1 membrane fraction assessed as increase in ATPase activity at 50 uM preincubated with compound followed by addition of MgATP measured after 1 hr by luciferase reporter gene assay relative to control; assay type: cell membranes
[9] = biological target: T1, ATP-dependent translocase ABCB1; assay: Inhibition of ABCB1 in human K562/A02 cells assessed as increase in intracellular Rh123 accumulation at 5 uM up to 90 mins by flow cytometry; assay type: cell-based; settings: 1.5 h
Outline: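 K562/A02 cells treated with 5.0 µM modulator; Rh123-associated mean fluorescence intensity read by flow cytometry at 5, 10, 25, 30, 60 and 90 min. Untreated cells as negative control. Mean ± SD of three experiments.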

fold change (FC) [8]	inhibition (INH) [9]	Compound	IC50 (K562 [1]) [µM]	fold change (FC) [2]	Activity (K562/A02 [3])	IC50 (K562/A02 [4]) [µM]	viability at 48 h, 5 µM [5] [%]	Ratio IC50 (K562 [6])	inhibition (INH) [7]
–	–	COc1cc2c(cc1OC)C(C(C)(C)C)N(C(=O)c1cccnc1NCc1ccncc1)CC2 (stereo unspecified)	> 100	2.66	Non-Toxic	> 100	–	–	–
–	–	COc1ccc(CCNC(=O)c2cccnc2NCc2ccncc2)cc1OC	> 100	16.6	–	> 100	> 90	–	–
–	–	COc1cc2c(cc1OC)CN(C(=O)c1cccnc1NCc1ccncc1)CC2	72.5	17.97	Non-Toxic	85.7	–	–	–
–	–	O=C(c1ccccc1)c1ccccc1NC(=O)c1cccnc1NCc1ccncc1	> 100	1.28	Non-Toxic	> 100	–	–	–
–	–	O=C(Nc1ccc(CCN2CCOCC2)cc1)c1cccnc1NCc1ccncc1	> 100	5.64	Non-Toxic	> 100	–	–	–
–	–	COc1cccc(NC(=O)c2cccnc2NCc2ccncc2)c1	> 100	3.76	–	> 100	> 90	–	–
–	–	COc1cc2c(cc1OC)C(c1ccccc1)N(C(=O)c1cccnc1NCc1ccncc1)CC2 (stereo unspecified)	> 100	2.96	Non-Toxic	> 100	–	–	–
–	–	COc1cccc(-c2nnc(NC(=O)c3cccnc3NCc3ccncc3)s2)c1	39.5	4.6	–	> 100	> 90	–	–
–	–	O=C(c1cccnc1NCc1ccncc1)N(Cc1ccccc1)Cc1ccccc1	76.4	10.14	Non-Toxic	82.2	–	–	–
–	–	O=C(Nc1ccc(F)c(Cl)c1)c1cccnc1NCc1ccncc1	78.9	6.6	–	27.9	> 90	–	–
–	–	COc1ccc(C2c3cc(OC)c(OC)cc3CCN2C(=O)c2cccnc2NCc2ccncc2)cc1OC (stereo unspecified)	> 100	3.44	Non-Toxic	> 100	–	–	–
–	–	O=C(Nc1ccc(N2CCCCC2)cc1)c1cccnc1NCc1ccncc1	> 100	5.21	–	> 100	> 90	–	–
–	–	O=C(NC1CCCc2ccccc21)c1cccnc1NCc1ccncc1 (stereo unspecified)	66.1	4.24	–	> 100	> 90	–	–
–	–	O=C(Nc1ccc(OC(F)(F)F)cc1)c1cccnc1NCc1ccncc1	24.2	8.42	–	28.7	> 90	–	–
–	–	O=C(NC(c1ccccc1)c1ccccc1)c1cccnc1NCc1ccncc1	> 100	3.94	Non-Toxic	> 100	–	–	–
–	–	COc1cc2c(cc1OC)C(c1ccco1)N(C(=O)c1cccnc1NCc1ccncc1)CC2 (stereo unspecified)	> 100	1.52	Non-Toxic	> 100	–	–	–
–	–	COc1cccc2c1C(=O)c1c(O)c3c(c(O)c1C2=O)C[C@@](O)(C(=O)CO)C[C@@H]3O[C@H]1C[C@H](N)[C@H](O)[C@H](C)O1.Cl [DOXORUBICIN HYDROCHLORIDE]	0.51 to 0.58	–	–	54 to 56.8	–	105.8	–
–	–	CN1CCN(CCc2ccc(NC(=O)c3cccnc3NCc3ccncc3)cc2)CC1	> 100	2.04	Non-Toxic	> 100	–	–	–

fold change (FC) [8]	inhibition (INH) [9]	Compound	IC50 (K562 [1]) [µM]	fold change (FC) [2]	Activity (K562/A02 [3])	IC50 (K562/A02 [4]) [µM]	viability at 48 h, 5 µM [5] [%]	Ratio IC50 (K562 [6])	inhibition (INH) [7]
–	–	CC(=O)N1CCN(c2ccc(OCC3COC(Cn4ccnc4)(c4ccc(Cl)cc4Cl)O3)cc2)CC1 (stereo unspecified) [KETOCONAZOLE]	–	–	–	–	–	–	Dose-dependent effect
–	–	O=C(Nc1ccc2c(c1)Cc1ccccc1-2)c1cccnc1NCc1ccncc1	70	13.65	Non-Toxic	> 100	–	–	–
–	–	COc1cc2c(cc1OC)C(Cc1cccc3ccccc13)N(C(=O)c1cccnc1NCc1ccncc1)CC2 (stereo unspecified)	> 100	2.51	Non-Toxic	> 100	–	–	–
–	–	COc1ccc(NC(=O)c2cccnc2NCc2ccncc2)cc1Cl	> 100	5.29	–	> 100	> 90	–	–
–	–	O=C(Nc1ccc(-c2ccccc2)cc1)c1cccnc1NCc1ccncc1	17	12.69	–	27.9	> 90	–	–
2.56	Active	COc1ccc(CCN(C)CCCC(C#N)(c2ccc(OC)c(OC)c2)C(C)C)cc1OC (stereo unspecified)	36.7 to 37.3	–	–	31.3 to 33.6	–	–	–
–	–	O=C(Nc1cccc2ccccc12)c1cccnc1NCc1ccncc1	> 100	7.74	–	> 100	> 90	–	–
–	–	COc1ccc(CN(C)C(=O)c2cccnc2NCc2ccncc2)cc1OC	> 100	9.58	–	> 100	> 90	–	–
–	–	COc1cc(NC(=O)c2cccnc2NCc2ccncc2)cc(OC)c1OC	> 100	3.51	–	> 100	> 90	–	–
–	–	O=C(NCCc1cccs1)c1cccnc1NCc1ccncc1	> 100	1.37	–	> 100	> 90	–	–
–	–	CN1CCN(c2ccc(NC(=O)c3cccnc3NCc3ccncc3)cc2)CC1	> 100	4.93	–	> 100	> 90	–	–
–	–	CC(C)(C)c1ccc(NC(=O)c2cccnc2NCc2ccncc2)cc1	> 100	4.27	–	> 100	> 90	–	–
–	–	O=C(NCc1ccncc1)c1cccnc1NCc1ccncc1	> 100	7.92	–	> 100	> 90	–	–
–	–	O=C(c1cccnc1NCc1ccncc1)N1CCC(N2CCCCC2)CC1	51.4	1.2	–	> 100	> 90	–	–
–	–	Cc1cccc(Cl)c1NC(=O)c1cnc(NC(=O)c2cccnc2NCc2ccncc2)s1	57.7	7.95	Non-Toxic	86	–	–	–
–	–	O=C(Nc1ccc(N2CCOCC2)cc1)c1cccnc1NCc1ccncc1	> 100	18.8	–	> 100	> 90	–	–
–	–	O=C(Nc1nc2ccccc2[nH]1)c1cccnc1NCc1ccncc1	> 100	1.69	–	> 100	> 90	–	–
